The subject of one assay is PC-3. Put plainly: Dose required for reduction in human prostate PC-3 cancer cells after 3 days incubation. The format is functional. To be noted: PC-3, 72 h, read-out: ED50 (the source's name). In outline:
(§1)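 Cells grown at 37 °C, humidified 5% CO2, in RPMI-1640 with 25 mM HEPES, […], 10% (v/v) FBS and 100 µg/mL kanamycin. Drug exposure for 3 days. ED50 (concentration giving 50% reduction in cell number) interpolated from dose–response data. Triplicate tests, variation no more than 5%; independent ED50 determinations varied no more than 30%.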

The next assay has as its system 1A9/ptx-10. Put plainly: Dose required for reduction in paclitaxel resistant human ovarian 1A9-PTX10 cancer cells after 3 days incubation. The assay is classed as functional. Conditions: 1A9/ptx-10, 72 h, read-out: ED50 (the source's name). In outline:
as §1

For a further assay, the system named is U-87 MG. The experiment in a line: Dose required for reduction in human glioblastoma U-87-MG cancer cells after 3 days incubation. The assay is classed as functional, U-87MG ATCC. Conditions: 72 h, read-out: ED50 (the source's name). The procedure, abridged: as §1
Assay [1] concerns KB. Put plainly: Dose required to cause reduction in human nasopharyngeal KB cancer cells after 3 days incubation. The format is functional. Conditions: 72 h, read-out: ED50 (the source's name). The procedure, abridged: as §1
The subject of assay [2] is KB. Put plainly: Dose required for reduction in camptothecin resistant human nasopharyngeal KB cancer cells after 3 days incubation. The format is functional. Conditions: 72 h, read-out: ED50 (the source's name). The procedure, abridged: as §1
For assay [3], the system named is KB. Put plainly: Dose required for reduction in etoposide resistant human nasopharyngeal KB-7d cancer cells after 3 days incubation. The format is functional. Conditions: 72 h, read-out: ED50 (the source's name). In outline:
as §1

For assay [4], the system named is KB. Put plainly: Dose required for reduction in vincristine resistant human nasopharyngeal KB-VIN cancer cells after 3 days incubation. The format is functional. Conditions: 72 h, read-out: ED50 (the source's name). In outline: as §1
A further assay relates to A549. Put plainly: Dose required for reduction in human lung A549 cancer cells after 3 days incubation. Conditions: A549, 72 h, read-out: ED50 (the source's name). The format is functional. The procedure, abridged:
as §1

The next assay has as its system MCF7. The experiment in a line: Dose required for reduction in human breast MCF-7 cancer cells after 3 day incubation. The assay is classed as functional. To be noted: MCF7, 72 h, read-out: ED50 (the source's name). In outline:
as §1

Assay [5] relates to CAKI-1. Put plainly: Dose required for reduction in human renal CAKI-1 cancer cells after 3 days incubation; NA = not applicable. The assay is classed as functional, cell-based. In outline:
as §1

The subject of another assay is HCT-8. Put plainly: Dose required for reduction in human ileocecal HCT-8 cancer cells after 3 day incubation. The assay is classed as functional. To be noted: HCT-8, 72 h, read-out: ED50 (the source's name). The procedure, abridged: as §1
The next assay concerns 1A9. The experiment in a line: Dose required to cause reduction in human ovarian 1A9 cancer cells after 3 days incubation. The assay is classed as functional. Conditions: 1A9, 72 h, read-out: ED50 (the source's name). The procedure, abridged: as §1
The subject of assay [6] is KB. Put plainly: Ratio of ED50 for KB-7d cells to that of KB cells. The format is functional, Homo sapiens. In outline: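 Relative resistance (fold) taken as ED50 against KB-7d divided by ED50 against KB. Both values come from 3-day drug exposure, with ED50 interpolated from dose–response data as the concentration reducing cell number by 50%.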
The test system of assay [7] is KB. Put plainly: Dose required to cause reduction in human nasopharyngeal KB-7d cancer cells after 3 days incubation. The assay is classed as functional. Conditions: 72 h, read-out: ED50 (the source's name). The procedure, abridged:
as §1

Assay [8] relates to CAKI-1. The experiment in a line: Dose required for reduction in human renal CAKI-1 cancer cells after 3 days incubation. The format is functional. Conditions: CAKI-1, 72 h, read-out: ED50 (the source's name). In outline: as §1
The target in assay [9] is T1, DNA topoisomerase II (Homo sapiens) (UniProt P11388+Q02880). Put plainly: Percentage of protein-linked DNA breaks in KB cells by [3H]thymidine incorporation. On the set-up: concentration or dose not given beside the values. The assay is classed as functional, cell-based. In outline: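 KB cells labelled overnight with 0.5 µCi/mL [methyl-3H]thymidine ([…]), chased 2 h, then treated in duplicate with compound at 10 µg/mL for 1 h. Protein-associated DNA breaks measured as potassium–SDS precipitable radioactivity. Values expressed relative to VP-16 control set at 100%.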

The target of assay [10] is T1, DNA topoisomerase II (Homo sapiens). Put plainly: Percentage of protein-linked DNA breaks in KB cells by [3H]thymidine incorporation at 5 ug/mL. The format is functional, cell-based. The procedure, abridged: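 [3H]thymidine-prelabelled KB cells (0.5 µCi/mL, overnight, 2 h chase) treated in duplicate with compound at 5 µg/mL for 1 h. Protein-linked DNA breaks read as potassium–SDS precipitable radioactivity, given as percent of the VP-16 control set at 100%.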

In assay [11] the test system is KB. The experiment in a line: Dose required for reduction in human nasopharyngeal KB-7d cancer cells after 3 days incubation. To be noted: 72 h, read-out: ED50 (the source's name). The assay is classed as functional. The procedure, abridged: as §1

Structures are written as SMILES. In brackets after ≈: the same amount, converted by molar mass. Several values for one entry are separate records, joined by “and”; a condition that tells them apart may be missing. Equal entries are not always repeated. Activity calls are given as the source filed them. The rule behind the calls is not given here.

On to `COc1cc([C@@H]2c3cc4c(cc3[C@@H](NC(=O)[C@@H](N)Cc3ccc(O)cc3)[C@H]3COC(=O)[C@H]23)OCO4)cc(OC)c1O`, for which the EC50 in the assay on PC-3 was above 100 µM; with 1A9/ptx-10, above 5 µM; with U-87 MG it was above 100 µM; with KB [1], 18.8 µM; in the assay with KB [2], 44.8 µM; with KB [3] it was 30.2 µM. Also, the EC50 with KB [4] is above 100 µM; in the assay with A549, 54.3 µM; with MCF7, 41.7 µM; with HCT-8, above 100 µM; with 1A9, 3.3 µM. Also, the ED50 result in the assay with CAKI-1 [5] is “inactive”.

On to `COc1cc([C@@H]2c3cc4c(cc3[C@@H](Nc3ccc(NC(=O)[C@@H](Cc5ccc(O)cc5)NC(=O)OCc5ccccc5)cc3)[C@H]3COC(=O)[C@H]23)OCO4)cc(OC)c1O`, for which the EC50 in the assay on PC-3 was above 100 µM; with 1A9/ptx-10 it was 0.92 µM; with U-87 MG, above 100 µM; in the assay on KB [1], 0.49 µM; with KB [4], above 100 µM; in the assay with A549 it was 0.77 µM. The figures for the EC50 with MCF7, in the assay with HCT-8 and in the assay on 1A9 were 1.9 µM, above 100 µM and 0.0086 µM, respectively. Further, in the assay with CAKI-1 [5], the ED50 result is “inactive”.

`COc1cc([C@@H]2c3cc4c(cc3[C@@H](O[C@@H]3O[C@@H]5CO[C@@H](C)O[C@H]5[C@H](O)[C@H]3O)[C@H]3COC(=O)[C@H]23)OCO4)cc(OC)c1O` [ETOPOSIDE]: the Relative resistance with KB [6] is listed as above 20. The EC50 in the assay with KB [7] is above 10 µg/mL; in the assay with PC-3, above 100 µM; in the assay with 1A9/ptx-10, above 5 µM; with U-87 MG, 73.6 µM; in the assay with KB [1] it was 0.5 µg/mL and 300 nM; in the assay on KB [2], 7 µM. The EC50 in the assay with KB [3] was 17.2 µM; in the assay on KB [4] it was above 100 µM; in the assay with A549, 10.6 µM; in the assay with MCF7, 62.2 µM; in the assay with CAKI-1 [8], above 100 µM; in the assay on HCT-8, 62.9 µM. Also, the EC50 in the assay with 1A9 was 0.15 µM. Moreover, the Activity in [9] and in [10] was 100% throughout.

For the compound `COc1cc([C@@H]2c3cc4c(cc3[C@@H](Nc3ccc(C(=O)NCCc5ccc(O)cc5)cc3)[C@H]3COC(=O)[C@H]23)OCO4)cc(OC)c1O`, in the assay with KB [6], the Relative resistance was found to be 32. Besides, the results for the EC50 with KB [11] and in the assay with KB [1] were 0.8 µg/mL (≈ 1.25 µM) and 0.02 µg/mL, respectively. For the same compound, the results for the Activity in assay [9] and in assay [10] were 368% and 275%, respectively.

The values above are taken from ChEMBL document CHEMBL1138779, “Antitumor agents. 234. Design, synthesis, and biological evaluation of novel 4beta-[(4' '-benzamido)-amino]-4'-o-demethyl-epipodophyllotoxin derivatives” (2004).
